Experimental data collected from several papers.
Action: inhibitor
EGFR L858R/T790M: Epidermal growth factor receptor (EGFR, Homo sapiens, UniProt P00533, L858R/T790M)
EGFR: Epidermal growth factor receptor (EGFR, Homo sapiens, UniProt P00533)
EGFR L858R: Epidermal growth factor receptor (EGFR, Homo sapiens, UniProt P00533, L858R)

| Compound | target | observed | method | cells | tested at | inhibition |
| --- | --- | --- | --- | --- | --- | --- |
| COc1cc(N(C)CCN(C)C)c(NC(=O)C=C(C)C)cc1Nc1nc(N2CCc3sccc3C2)c2sccc2n1 | EGFR L858R/T790M | enzyme activity | ELISA |  | 0.1 µM | 19.5% |
| COCCOc1cc2ncnc(Nc3cccc(OCCn4ccnc4[N+](=O)[O-])c3)c2cc1OCCOC | EGFR | enzyme activity | FRET |  | 1 µM | 28% |
| CS(=O)(=O)Nc1cccc(-c2csc(NC(=O)CSc3nc4nccnc4c(=O)n3CCc3ccccc3)n2)c1 | EGFR | enzyme activity |  |  | 10 µM | -1% |
| C=CC(=O)Nc1cc(Nc2nc(N3CCc4sccc4C3)c3cccnc3n2)c(OC)cc1N1CCN(C(C)=O)CC1 | EGFR L858R/T790M | enzyme activity | ELISA |  | 0.1 µM | 19.4% |
| CNc1cccc2cc(C(=O)Nc3ccc(C(=O)O)cc3)c(=O)[nH]c12 | EGFR | enzyme activity |  |  | 10 µM | -1.7% |
| COc1cc2ncnc(Nc3ccc(Oc4ccccc4)cc3C)c2cc1OC | EGFR L858R | enzyme activity |  |  | 1 µM | 64% |
| CCC(=O)Nc1cc(Nc2nc(N3CCc4sccc4C3)c3cccnc3n2)c(OC)cc1N1CCN(CCO)CC1 | EGFR L858R/T790M | enzyme activity | ELISA |  | 0.1 µM | 30.3% |
| COc1cc(-c2cc(-c3ccc(N4CCNCC4)cc3)cnc2N)cc(OC)c1OC | Epidermal growth factor receptor (EGFR, Homo sapiens, UniProt P00533, T790M) | enzyme activity |  |  | 0.1 µM | 2% |
| C=CC(=O)Nc1cc(Nc2nccc(Nc3cc(Cl)c(F)cc3C(C)(C)O)n2)c(OC)cc1N1CC[C@@H](N(C)C)C1 | EGFR | enzyme activity |  |  | 1 µM | 76% |
| C=CC(=O)Nc1cc(Nc2nc(Nc3cnn(C)c3)c3sccc3n2)c(OC)cc1N(C)CCN(C)C | EGFR L858R/T790M | enzyme activity | ELISA |  | 0.1 µM | 6.7% |
| COc1cc2c(Nc3cccc(OCCn4ccnc4[N+](=O)[O-])c3)ncnc2cc1OCCCN1CCOCC1 | EGFR | enzyme activity | FRET |  | 1 µM | 24% |
| C=CC(=O)Nc1cc(Nc2nc(N3CCc4sccc4C3)c3cccnc3n2)c(OC)cc1N1CCC(N(C)C)CC1 | EGFR L858R/T790M | enzyme activity | ELISA |  | 0.1 µM | 36% |
| COc1cc2ncnc(Nc3ccc(Oc4ccccc4)c(C)c3C)c2cc1OC | Epidermal growth factor receptor (EGFR, Homo sapiens, UniProt P00533, L861Q) | enzyme activity |  |  | 1 µM | 86% |
| CN(C)C1CCN(CC#Cc2nn(C3CCCC3)c3nc(NCc4ccccc4)ncc23)C1 (stereo not shown) | EGFR | enzyme activity | FRET |  | 1 µM | 7% |
| CNc1cc(Oc2cc(C(=O)Nc3cc(N4CCN(C)CC4)cc(C(F)(F)F)c3)ccc2C)ncn1 | EGFR | target engagement in cells | chemoproteomics | Huh-7 | 1 µM | -15.5% |
| O=C(CSc1nc2nccnc2c(=O)n1CCc1ccccc1)Nc1nccs1 | EGFR | enzyme activity |  |  | 10 µM | -2% |
| CCCS(=O)(=O)Nc1ccc(F)c(C(=O)c2c[nH]c3ncc(-c4ccc(Cl)cc4)cc23)c1F | EGFR | enzyme activity |  |  | 1 µM | < 10% |
| CC/C(=N\NC(=O)NCc1cccc(O)c1)c1ccc(O)c(C)c1O | EGFR L858R | enzyme activity |  |  | 0.1 µM | 0.5% |
| C=C(Cl)C(=O)Nc1cc(Nc2nc(N3CCOCC3)c3sccc3n2)c(OC)cc1N(C)CCN(C)C | EGFR L858R/T790M | enzyme activity | ELISA |  | 0.1 µM | 57.8% |
| CNCc1ccc(-c2cc(-c3nc(-c4ccc(S(=O)(=O)C(C)C)cc4)cnc3N)on2)cc1 | EGFR | enzyme activity |  |  | 2 µM | 0% |
| C=CC(=O)Nc1cc(Nc2nc(N3CCc4sccc4C3)c3sccc3n2)c(OC)cc1N1CCN(C)CC1 | EGFR L858R/T790M | enzyme activity | ELISA |  | 0.1 µM | 25.6% |
| CSc1nc(C)c(-c2ccnc(Nc3ccc(N4CCOCC4)cc3)c2)[nH]1 | EGFR | cell-free assay |  |  | 10 µM | 56.6% |
